The text below walks through data of ChEMBL document CHEMBL3352602, “One-pot synthesis and antiproliferative activity of novel 2,4-diaminopyrimidine derivatives bearing piperidine and piperazine moieties” (Eur J Med Chem, 2014).

For experiment [1], the system named is MDA-MB-231. Put plainly: Cytotoxicity against human MDA-MB-231 cells after 48 hrs by MTT assay. The conditions noted are these: MDA-MB-231, 48 h. Type of experiment: functional, cell-based. An outline of the steps:
(§1)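 MTT assay on cells grown in DMEM with 10% FBS and split at 70-80% confluence by trypsinization. Seeded 1×10^4 cells/well, attached 24 h at 37 °C. Compounds came from 10 mM DMSO stocks diluted in medium to a concentration series, with 0.1% DMSO as negative control. Cells were exposed for 48 h at 37 °C, then given MTT for 4 h. Formazan was dissolved in DMSO and read at 570 nm. IC50 was fitted from % inhibition versus control, mean of three independent experiments.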
A general note: Tetrazolium assays rely on reduction of a dye to a coloured formazan, in cell work by metabolically active cells.

Experiment [2] deals with MCF7. Put plainly: Cytotoxicity against human MCF7 cells after 48 hrs by MTT assay. Type of experiment: functional, cell-based. The conditions noted are these: MCF7, 48 h. Put shortly:
as §1

In experiment [3] the test system is HepG2. Put plainly: Cytotoxicity against human HepG2 cells after 48 hrs by MTT assay. Type of experiment: functional, cell-based. The conditions noted are these: HepG2, 48 h. Put shortly: as §1
Experiment [4] concerns A549. Put plainly: Cytotoxicity against human A549 cells after 48 hrs by MTT assay. Type of experiment: functional, cell-based. The conditions noted are these: A549, 48 h. An outline of the steps: as §1
Experiment [5] deals with MDA-MB-231. Put plainly: Induction of cell cycle arrest in human MDA-MB-231 cells assessed as accumulation at G2/M phase at 40 uM after 48 hrs by propidium iodide staining based FACS analysis (reference value: 18.12%). Type of experiment: functional. (In flow cytometry, cells or beads pass a laser one at a time.)
The subject of experiment [6] is MDA-MB-231. Put plainly: Induction of cell cycle arrest in human MDA-MB-231 cells assessed as accumulation at subG1 phase at 20 uM after 48 hrs by propidium iodide staining based FACS analysis (reference value: 1.69%). Type of experiment: functional.
Experiment [7] deals with MDA-MB-231. Put plainly: Induction of cell cycle arrest in human MDA-MB-231 cells assessed as accumulation at G2/M phase after 48 hrs by propidium iodide staining based FACS analysis (reference value: 18.12%). Type of experiment: functional.
In experiment [8] the test system is MDA-MB-231. Put plainly: Induction of cell cycle arrest in human MDA-MB-231 cells assessed as accumulation at subG1 phase at 40 uM after 48 hrs by propidium iodide staining based FACS analysis (reference value: 1.69%). Type of experiment: functional.
Experiment [9] deals with MDA-MB-231. Put plainly: Induction of cell cycle arrest in human MDA-MB-231 cells assessed as accumulation at G2/M phase at 20 uM after 48 hrs by propidium iodide staining based FACS analysis (reference value: 18.12%). Type of experiment: functional.
The subject of experiment [10] is MDA-MB-231. Put plainly: Induction of cell cycle arrest in human MDA-MB-231 cells assessed as accumulation at S phase at 80 uM after 48 hrs by propidium iodide staining based FACS analysis (reference value: 42.22%). Type of experiment: functional.
Experiment [11] deals with MDA-MB-231. Put plainly: Induction of cell cycle arrest in human MDA-MB-231 cells assessed as accumulation at G0/G1 phase at 80 uM after 48 hrs by propidium iodide staining based FACS analysis (reference value: 37.97%). Type of experiment: functional.
The test system of experiment [12] is MDA-MB-231. Put plainly: Induction of cell cycle arrest in human MDA-MB-231 cells assessed as accumulation at S phase at 40 uM after 48 hrs by propidium iodide staining based FACS analysis (reference value: 42.22%). Type of experiment: functional.
The subject of experiment [13] is MDA-MB-231. Put plainly: Induction of cell cycle arrest in human MDA-MB-231 cells assessed as accumulation at G0/G1 phase at 40 uM after 48 hrs by propidium iodide staining based FACS analysis (reference value: 37.97%). Type of experiment: functional.
Experiment [14] relates to MDA-MB-231. Put plainly: Cytotoxicity against human MDA-MB-231 cells after 48 hrs by MTT assay relative to fluorouracil. Type of experiment: functional.
Experiment [15] relates to MDA-MB-231. Put plainly: Induction of cell cycle arrest in human MDA-MB-231 cells assessed as accumulation at G0/G1 phase at 20 uM after 48 hrs by propidium iodide staining based FACS analysis (reference value: 37.97%). Type of experiment: functional.
For experiment [16], the system named is MDA-MB-231. Put plainly: Induction of cell cycle arrest in human MDA-MB-231 cells assessed as accumulation at G2/M phase at 80 uM after 48 hrs by propidium iodide staining based FACS analysis (reference value: 18.12%). Type of experiment: functional.
Experiment [17] relates to MDA-MB-231. Put plainly: Induction of cell cycle arrest in human MDA-MB-231 cells assessed as accumulation at subG1 phase at 80 uM after 48 hrs by propidium iodide staining based FACS analysis (reference value: 1.69%). Type of experiment: functional.
Experiment [18] has as its system MDA-MB-231. Put plainly: Induction of cell cycle arrest in human MDA-MB-231 cells assessed as accumulation at S phase at 20 uM after 48 hrs by propidium iodide staining based FACS analysis (reference value: 42.22%). Type of experiment: functional.
Experiment [19] deals with A549. Put plainly: Cytotoxicity against human A549 cells after 48 hrs by MTT assay relative to fluorouracil. Type of experiment: functional.

pIC50: −log10 of the molar value.

By pIC50 is commonly meant −log10 of the IC50, conventionally taken in molar units. Low readings indicate a high IC50, high ones a low IC50. Regarding `CS(=O)(=O)N1CCC(Nc2nccc(Nc3ccc(Cl)cc3)n2)CC1`, the negative-log IC50 (pIC50) in experiment [1] is < 3.70; in [2], < 3.70; in experiment [3], 4.10; in [4] it was < 3.70.

On to `COc1ccc(CNc2nc(NC3CCN(S(C)(=O)=O)CC3)ncc2Cl)cc1`, for which the pIC50 in experiment [1] was 4.47; in [2], 4.19; in [3], < 3.70; in [4], 4.22.

`CS(=O)(=O)N1CCC(Nc2ncc(Cl)c(Nc3ccc(Cl)cc3)n2)CC1`: the pIC50 in experiment [1], in experiment [2], in experiment [3] and in experiment [4] was < 3.70 throughout.

On to `CS(=O)(=O)N1CCC(Nc2nccc(NCc3ccccc3)n2)CC1`, for which the pIC50 was 4.22 in [1], 4.01 in [2], 3.83 in [3] and 4.37 in experiment [4].

Regarding `COc1ccc(CCNc2nccc(NC3CCN(S(C)(=O)=O)CC3)n2)cc1`, the pIC50 was 4.80 in experiment [1], 4.48 in experiment [2], 4.70 in experiment [3] and 4.67 in experiment [4].

Take `CN1CCN(c2ccnc(Nc3ccc(Cl)cc3)n2)CC1`: the pIC50 in [1], in [2], in experiment [3] and in experiment [4] was < 3.70 in each case.

Consider `CS(=O)(=O)N1CCC(Nc2ncc(Cl)c(NCCc3ccccc3)n2)CC1`, for which the pIC50 in experiment [1] was < 3.70; in experiment [2], < 3.70; in [3], 3.91; in experiment [4], < 3.70.

`CS(=O)(=O)N1CCC(Nc2ncc(Cl)c(NCCc3ccc(Cl)cc3)n2)CC1`: the pIC50 in [1], in experiment [2], in experiment [3] and in experiment [4] was < 3.70 in each case.

Regarding `COc1cccc(Nc2nccc(NC3CCN(S(C)(=O)=O)CC3)n2)c1`, the negative-log IC50 (pIC50) was 3.96 in [1], 4.14 in [2], 4.17 in experiment [3] and < 3.70 in [4].

Regarding `CS(=O)(=O)N1CCC(Nc2ccnc(Nc3ccc(Cl)cc3)n2)CC1`, the pIC50 is 3.99 in experiment [1], < 3.70 in [2], 4.03 in experiment [3] and < 3.70 in experiment [4].

For `COc1ccc(Nc2nc(NC3CCN(S(C)(=O)=O)CC3)ncc2Cl)cc1`, the negative logarithm of the IC50 (pIC50) in experiment [1], in [2], in [3] and in experiment [4] was < 3.70 each time.

`COc1cccc(Nc2ccnc(N3CCN(C)CC3)n2)c1`: the pIC50 in experiment [1], in [2], in experiment [3] and in experiment [4] was < 3.70 throughout.

For `CS(=O)(=O)N1CCC(Nc2ncc(Cl)c(Nc3ccccc3)n2)CC1`, the pIC50 in experiment [1], in [2], in [3] and in experiment [4] was < 3.70 in each case.

Regarding `COc1ccc(CNc2nccc(NC3CCN(S(C)(=O)=O)CC3)n2)cc1`, the pIC50 was 5.13 in [1], 4.79 in [2], 4.69 in [3] and 4.89 in experiment [4]. The Activity in experiment [5] was 36.51%; in [6], 1.09%; in experiment [7], “Dose-dependent effect”; in experiment [8], 1.03%; in [9], 33.79%; in experiment [10] it was 26.78%. The Activity in [11] was 31.01%; in experiment [12], 29.91%; in experiment [13] it was 32.55%; in experiment [15] it was 33.09%; in [16] it was 40.95%; in experiment [17] it was 1.26%. In addition, the Activity in experiment [18] is 32.03%. For the same molecule, the “Ratio IC50” value in [14] and in [19] was 2 each time.

Turning to `CN1CCN(c2nccc(NCc3ccccc3)n2)CC1`, the pIC50 in experiment [1], in experiment [2], in [3] and in experiment [4] was < 3.70 in each case.

With `COc1ccc(Nc2nccc(N3CCN(C)CC3)n2)cc1`, the pIC50 in experiment [1], in [2], in experiment [3] and in [4] was < 3.70 in each case.

Regarding `CS(=O)(=O)N1CCC(Nc2ncc(Cl)c(NCc3ccccc3)n2)CC1`, the pIC50 in experiment [1] was 4.93; in [2], 4.49; in experiment [3], < 3.70; in experiment [4], 4.33.

In the case of `COc1cccc(Nc2nc(NC3CCN(S(C)(=O)=O)CC3)ncc2Cl)c1`, the pIC50 in experiment [1], in experiment [2], in experiment [3] and in experiment [4] was < 3.70 each time.

Turning to `COc1ccc(CNc2ccnc(N3CCN(C)CC3)n2)cc1`, the pIC50 in experiment [1], in experiment [2], in experiment [3] and in experiment [4] was < 3.70 in each case.

As to `COc1ccc(CNc2ccnc(NC3CCN(S(C)(=O)=O)CC3)n2)cc1`, the pIC50 is 4.47 in [1], 4.24 in [2], 4.29 in experiment [3] and 4.29 in experiment [4].

On to `O=c1[nH]cc(F)c(=O)[nH]1` [FLUOROURACIL], for which the pIC50 in [1] was 4.61; in experiment [2], 4.40.

With `COc1ccc(Nc2nccc(NC3CCN(S(C)(=O)=O)CC3)n2)cc1`, the pIC50 in [1] was 4.24; in [2] it was < 3.70; in [3], 4.06; in [4] it was 4.04.

As for `COc1cccc(Nc2ccnc(NC3CCN(S(C)(=O)=O)CC3)n2)c1`, the pIC50 in experiment [1] is 4.53; in [2], 4.11; in experiment [3], 4.06; in [4], < 3.70.

As to `COc1ccccc1CCNc1nccc(N2CCN(C)CC2)n1`, the pIC50 in experiment [1], in [2], in [3] and in experiment [4] was < 3.70 each time.

As for `COc1ccc(CCNc2nc(NC3CCN(S(C)(=O)=O)CC3)ncc2Cl)cc1`, the pIC50 in experiment [1], in experiment [2], in [3] and in [4] was < 3.70 throughout.
